# Screens as filed in PubChem.
# Sampled rows, rich in hits. Any-hit rate of the full collection: about 1.3%.
# S1P4 ag – S1P4 receptor agonists, primary screen, cell-based; S1P4-expressing cell line, agonist reporter assay; activation, % at 4.98 µM; 220,000 compounds, 0.35% hits; AID 1509, 2009; in the data active means activation above about 11%;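 further: 0% = DMSO vehicle and 100% = reference agonist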
# Target sequence (O95977 whole entry, looked up): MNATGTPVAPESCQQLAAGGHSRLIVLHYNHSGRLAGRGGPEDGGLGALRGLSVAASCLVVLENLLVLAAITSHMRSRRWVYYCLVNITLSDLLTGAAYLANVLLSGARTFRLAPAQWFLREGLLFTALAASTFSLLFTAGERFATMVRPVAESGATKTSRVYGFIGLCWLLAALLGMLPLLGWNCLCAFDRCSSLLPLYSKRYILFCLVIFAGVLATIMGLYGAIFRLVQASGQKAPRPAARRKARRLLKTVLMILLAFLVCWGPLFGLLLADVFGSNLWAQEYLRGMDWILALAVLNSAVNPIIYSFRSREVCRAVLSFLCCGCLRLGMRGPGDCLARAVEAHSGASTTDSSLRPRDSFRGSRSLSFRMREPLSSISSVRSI
# Mdm2 ligase inh – MDM2-luciferase reporter signal enhancers, primary screen, MDM2 E3 ligase inhibitor project, cell-based, luminescence, 1536-well; AID 1230, 2008; E3 ubiquitin-protein ligase Mdm2 (Homo sapiens), Q00987; signal enhancement, % at 5 µM; cell-based MDM2 ubiquitination luciferase reporter, 2 h; 0 = plate control, 100 = twice control, blank-subtracted; 210,000 compounds, 0.11% hits;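 active means signal enhancement of 30% or more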;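 further: luminescence tracks abundance of the self-degrading MDM2-luciferase fusion protein; higher signal means inhibition of MDM2 E3 ligase activity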
#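 Timing – 2 h compound exposure at 37 °C · Assay system – mammalian cells stably expressing self-ubiquitinating, self-degrading MDM2 E3–luciferase fusion · Amount – 2000 cells seeded into each well · Measure – % luminescence enhancement versus blank-corrected plate control mean · Measured by – SteadyLite luminescence, 15 min reagent step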
# S1P4 antag – S1P4 receptor antagonists, primary screen, cell-based. 220,000 compounds, 0.26% hits. AID 1510, 2009. Sphingosine 1-phosphate receptor 4 (Homo sapiens), O95977. inhibition, % at 4.98 µM. S1P4-expressing cells, antagonist mode, reporter read-out; in the data active means inhibition above about 29%;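 further: 0% = wells stimulated with agonist and 100% = vehicle wells without agonist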
# Hsp70 activator – Hsp70 transcriptional activators, primary screen, cell-based, HeLa, Hsp70 promoter luciferase, luminescence, 10 µM. activation, % at 10 µM. 200,000 compounds, 0.04% hits. HeLa Hsp70 promoter luciferase reporter; scaled: vehicle 0, proteasome-inhibitor control 100%;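 active means activation above the mean across all tested compounds plus 3 SD, cutoff set per campaign, cut at about 5.5% in these data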;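 further: 100% = MG132 at 30 µM as the positive control and 0% = DMSO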
# Dynein cargo inh – inhibitors of GR-EGFP nuclear translocation, primary screen, dynein cargo transport inhibitor project, imaging, high-content, 3617.4 mouse cells; test concentration mostly 20 µM; stimulated with dexamethasone, 1 µM; stronger effect = lower value; z-score, hits read low; 220,000 compounds, 0.47% hits; AID 1381, 2008;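 active means plate z-score of nuclear minus cytoplasmic receptor signal below a set negative limit, without overly bright fluorescence or cell loss, cut at about -3.5 in these data, passing the limit was not always enough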;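 further: z-score of nuclear minus cytoplasmic ring GR-EGFP intensity difference per well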
#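 medium = tetracycline-free induction medium containing charcoal-stripped FBS | probe or stimulus = dexamethasone, 1.0 µM final | timing = 48 h induction, then 1 h compound, then 30 min agonist, 37 °C | detection = automated 10x imaging of fixed Hoechst-stained cells | read-out basis = nuclear versus cytoplasmic GR-EGFP signal, averaged per well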
# S1P3 antagonist – S1P3 receptor antagonists, primary screen, cell-based | inhibition, % at 4.98 µM | CHO S1P3 NFAT-BLA reporter, FRET fluorescence, antagonist mode | Sphingosine 1-phosphate receptor 3 (Homo sapiens), Q99500 | AID 485, 2006 | 170,000 compounds, 0.27% hits;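 active means inhibition above the plate cutoff, the mean inhibition of test wells on that plate plus 3 SD, cut at about 28% in these data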;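 further: cells challenged with S1P at its EC80 of 0.8 µM; blue over green emission ratio from cleaved BLA substrate after 4 h stimulation; 0% = S1P-stimulated wells and 100% = unstimulated DMSO-only wells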
# Target sequence (Q99500 whole entry, looked up): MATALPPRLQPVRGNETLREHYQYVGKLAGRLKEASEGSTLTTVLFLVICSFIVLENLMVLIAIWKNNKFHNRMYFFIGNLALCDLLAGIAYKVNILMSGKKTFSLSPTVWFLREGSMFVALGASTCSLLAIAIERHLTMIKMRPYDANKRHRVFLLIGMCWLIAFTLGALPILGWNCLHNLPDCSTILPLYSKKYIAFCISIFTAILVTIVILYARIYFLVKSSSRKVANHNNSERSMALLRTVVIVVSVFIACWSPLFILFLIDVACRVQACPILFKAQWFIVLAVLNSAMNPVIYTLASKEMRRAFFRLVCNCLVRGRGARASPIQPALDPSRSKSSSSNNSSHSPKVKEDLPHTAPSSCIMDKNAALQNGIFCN
# S1P4 antag cf – S1P4 receptor antagonists, human, confirmation, cell-based; shares compounds with S1P4 antag; S1P4-expressing cell line, antagonist mode, reporter read-out; inhibition, % at 4.98 µM; 520 compounds, 71% hits; AID 1524, 2009; in the data active means inhibition above about 30%
# S1P1 antagonist – S1P1 receptor antagonists, human, counter-screen for S1P4 antagonist project, cell-based; 520 compounds, 37% hits; inhibition, % at 4.98 µM; AID 1564, 2009; shares compounds with S1P4 antag; cell-based S1P1 antagonist counterscreen, inhibition; in the data active means inhibition above about 40%;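 further: receptor stimulated with S1P near its EC80; 0% = agonist stimulated wells and 100% = vehicle only wells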
# The depositor's hits bear a star; x = no result shown.
SMILES,S1P4 ag,Mdm2 ligase inh,S1P4 antag,Hsp70 activator,Dynein cargo inh,S1P3 antagonist,S1P4 antag cf,S1P1 antagonist
CCOc1ccc(NC(=O)Nc2cccc(C(=O)O)c2)cc1,-0.1,-96.6,-9.4,-0.8,0.638,7.0,x,x
N#CCCN1CCCc2cc(N=Nc3ccc(C(F)(F)F)cc3)ccc21,-1.9,-18.8,31.3*,x,-1.18,-6.6,84.6*,28.1
CCOC(=O)C1=C(C)N=C2SC(C(=O)OC)=CC(=O)N2C1c1ccc(OC)cc1 (stereo not given),-0.3,-1.3,46.5*,-0.4,-1.21,9.6,16.5,5.7
O=C(/C=C/c1cccc(Cl)c1)c1nc2ccccc2[nH]1,0.0,0.1,56.2*,0.0,-2.73,x,104.1*,9.9
Cc1ccsc1C(=O)N1CCCC(CCC(=O)NCc2ccc(F)c(F)c2)C1 (stereo not given),0.1,11.7,-6.7,-0.2,-0.874,-14.8,x,x
Cc1c(NC(=O)Cn2cc([N+](=O)[O-])cn2)c(=O)n(-c2ccccc2)n1C,-0.3,-8.0,-38.2,0.1,1.71,-31.2,x,x
CCc1ccccc1NC(=S)N(CCN1CCOCC1)C1CCN(C(C)=O)CC1,0.7,-2.5,18.5,-0.1,-0.554,1.4,x,x
Cc1ccccc1CC1(CO)CCCN(C(=O)c2ccccc2Cl)C1 (stereo not given),1.2,-2.1,-10.0,-0.2,-0.715,-20.9,x,x
Cc1ccnc(N2C(=O)c3cccc4c([N+](=O)[O-])ccc(c34)C2=O)c1,1.3,7.3,105.4*,-0.1,3.31,x,115.3*,133.1*
OCCC1CN(Cc2cccnc2)CCN1CCc1ccccc1 (stereo not given),-0.9,-18.9,-4.8,0.6,-0.285,-4.7,x,x
Oc1ccc2ccccc2c1N=Nc1ccccn1,-3.6,-14.9,49.7*,-0.6,-0.689,x,77.5*,82.7*
CC1=C(C(=O)Nc2ccc([N+](=O)[O-])cc2)C(c2cccc(C(F)(F)F)c2)NC(=S)N1c1ccccc1 (stereo not given),-0.9,-16.5,31.4*,-0.2,-0.47,x,32.8*,15.2
CC(=O)c1cnn(-c2c(Cl)cc(Cl)cc2Cl)c1C,6.6,14.1,-5.3,x,0.785,-20.7,x,x
C(=N\n1cnnc1)/c1ccc2c(c1)OCO2,-2.0,-31.7,30.9*,-0.2,0.123,-18.8,-1.8,-0.5
O=[N+]([O-])c1ccc(Cl)c(C2Nc3cccc4cccc(c34)N2)c1,-0.2,-0.6,58.6*,-0.2,-0.925,x,1.1,19.4
Cc1cc(C)nc(NC(=NCCc2c[nH]c3ccccc23)NC(=O)C(C)(C)C)n1,1.6,-4.0,-2.0,x,1.05,-9.8,x,x
Cc1ccc(S(=O)(=O)Nc2cccc3ncccc23)s1,1.1,-26.9,47.2*,2.5,-1.03,-18.9,108.0*,108.7*
O=C(/C=C/c1ccc([N+](=O)[O-])cc1)NCc1cccnc1,-1.1,-19.9,-9.0,-0.3,-0.367,x,x,x
COc1cc(-c2nc3n(n2)C(c2ccncc2)C(C(N)=O)=C(C)N3)cc(OC)c1OC (stereo not given),0.5,2.6,65.9*,-0.3,0.296,-4.7,-0.9,5.1
CSc1ccc(/C=C/C(=O)c2ccc(NC(C)=O)cc2)cc1,-3.1,-6.3,8.6,-0.2,0.671,x,x,x
CC(C)c1ccc(N2C(=O)CC(Sc3ncn[nH]3)C2=O)cc1 (stereo not given),-0.8,3.9,-5.1,-0.3,0.814,x,x,x
Cc1ccc(NC(=O)c2ccc([N+](=O)[O-])o2)cc1S(=O)(=O)N1CCOCC1,-2.2,-3.0,67.9*,0.0,-1.78,-3.2,88.0*,42.2*
COC(=O)c1cc(=O)n(-c2ccc(F)cc2)c(=Nc2ccc(F)cc2)s1,4.2,x,29.3*,1.3,-4.2*,13.2,99.6*,75.5*
CC1=C(C)/C(=N\OS(=O)(=O)c2ccccc2)C=CC1=O,-1.0,-6.4,41.6*,0.9,-2.41,x,68.6*,10.4
COc1ccc(CN(C(=O)c2oc3ccccc3c2C)C2CCS(=O)(=O)C2)cc1OC (stereo not given),0.5,-6.8,31.8*,0.0,0.591,7.3,-18.0,-1.8
SMILES,S1P4 ag,Mdm2 ligase inh,S1P4 antag,Hsp70 activator,Dynein cargo inh,S1P3 antagonist,S1P4 antag cf,S1P1 antagonist
CN1Cc2c(N3CCOCC3)nc3sc(C(=O)c4ccc(Br)cc4)c(N)c3c2CC1(C)C,-2.1,-6.7,43.1*,x,1.42,11.6,56.6*,58.5*
CCCn1c(NC(=O)c2ccc(C)cc2)nc2ccccc21,-1.1,-16.7,-0.4,0.2,-0.786,27.4,x,x
Fc1ccc(Oc2cnns2)cc1,-1.7,-6.3,9.5,0.1,0.0969,-18.2,x,x
Cc1cccc(C)c1NC(=O)c1ccc(-c2ccc(Cl)cc2Cl)o1,0.7,-8.8,95.7*,-0.4,1.38,x,110.7*,-2.1
CCCCC(CC)c1nnc(NC(=O)c2cccs2)s1 (stereo not given),0.0,-4.0,29.3*,-0.2,2.41,-30.0,6.3,-14.6
CC1=CC(C)(C)Nc2ccc(OC(=O)C(C)N3C(=O)c4ccccc4C3=O)cc21 (stereo not given),-1.8,-11.7,-7.9,-0.2,0.672,x,x,x
CCCCCOc1ccc(NC(=O)C(=O)NCC2CCCN2CC)cc1 (stereo not given),-0.8,-3.4,-16.2,-0.5,0.276,-15.9,x,x
Cc1ccc(-c2cc3c(nn2)-c2ccccc2C3=O)cc1,-1.2,x,-14.1,x,-0.0175,27.3,x,x
CN1c2ccc(Cl)cc2C(=O)NC1c1ccc([N+](=O)[O-])s1 (stereo not given),0.1,-15.0,11.0,x,-0.338,4.3,x,x
O=C(/C=C/c1cccc(Cl)c1)Nc1ncccn1,-0.3,-13.0,0.1,-0.2,0.537,1.5,x,x
Cc1nn(-c2ccccc2)c2c1C(c1ccc(O)c(O)c1)N1C(=N2)C(Nc2ccccc2)=Nc2ccccc21 (stereo not given),-0.4,-21.2,51.2*,-0.4,-3.06,x,69.5*,65.4*
CCOC(=O)C(=Cc1ccc(Br)cc1)C(=O)OCC,0.6,21.5,90.4*,x,-2.4,-26.1,115.2*,34.5
O=C(NCC1CCCO1)c1cc(C(=O)c2ccc(Cl)cc2Cl)c[nH]1 (stereo not given),-1.5,4.6,8.5,-0.2,2.42,-8.3,x,x
